Columns and labels:
[1] = biological target: Sodium-dependent serotonin transporter (Homo sapiens, UniProt P31645); test: Displacement of [3H]citalopram from human SERT expressed in HEK293 cells; type: cell-based
Method in brief: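 Membranes (30–70 µg protein) from HEK-293 cells stably expressing hSERT, grown in DMEM/10% FBS/Geneticin. Incubated 2 h at room temperature with [3H]citalopram in 53 mM Tris, 126 mM NaCl, 5.3 mM KCl, pH 7.9. Competitor: 12 concentrations, 10^-13 to 10^-5 M, in triplicate. Rapid filtration on GF/B with cold buffer washes; Ki averaged from ≥2 separate assays.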

[2] = species: Homo sapiens; test: Selectivity for human NET to human SERT
Method in brief: (§1)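 Ratio of Ki at hDAT or hNET to Ki at hSERT. Ki values come from competition binding on transfected cell membranes: [125I]RTI-55 (MDCK-hDAT), [3H]nisoxetine (HEK-hNET) or [3H]citalopram (HEK-hSERT); 12 competitor concentrations from 10^-13 to 10^-5 M.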

[3] = species: Homo sapiens; test: Selectivity for human DAT to human SERT; method in brief: as §1
[4] = biological target: Sodium-dependent dopamine transporter (Homo sapiens, UniProt Q01959); test: Displacement of [125I]RTI-55 from human DAT expressed in MDCK cells; type: cell-based
Method in brief: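 MDCK cells stably expressing hDAT, grown to confluency in DMEM with 10% FBS and Geneticin, harvested in PBS/0.53 mM EDTA. Membranes (30–70 µg protein) were incubated 1 h at room temperature with 2.0 nM [125I]RTI-55 in 42 mM sodium phosphate/320 mM sucrose, pH 7.4. Competitor: 12 concentrations, 10^-13 to 10^-5 M, in triplicate. Filtered through PEI-soaked GF/B filters; Ki averaged over ≥2 assays.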

[5] = biological target: Sodium-dependent noradrenaline transporter (Homo sapiens, UniProt P23975); test: Displacement of [3H]nisoxetine from human NET t expressed in HEK293 cells; type: cell-based
Method in brief: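 Membranes (30–70 µg protein) from HEK-293 cells stably expressing hNET. Equilibrium with [3H]nisoxetine for 4 h at 4 °C in 53 mM Tris, 320 mM NaCl, 5.3 mM KCl, pH 7.4 at 4 °C. Competitor: 12 concentrations, 10^-13 to 10^-5 M, in triplicate. Ended by vacuum filtration through PEI-presoaked GF/B filters; Ki averaged from at least two assays, each in duplicate.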

[6] = tested on: Medulla; test: Drug uptake in cynomolgus monkey medulla after 85 mins; type: ADME, tissue-based, Macaca fascicularis, Medulla of organ; settings: in vivo
Method in brief: (§2)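 Baseline microPET (Concorde P4) scans in one anesthetized adult male cynomolgus monkey (7.50–8.35 kg) after i.v. radiotracer. Attenuation correction used a 68Ge transmission scan; OSEM reconstruction, 3 mm resolution. Value is the region-of-interest to cerebellum activity ratio at 85 min post-injection.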

[7] = tested on: Caudate; test: Drug uptake in cynomolgus monkey caudate in presence of citalopram after 115 mins; type: ADME, tissue-based, Macaca fascicularis, Caudate nucleus; settings: in vivo
Method in brief: (§3)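 Chase microPET scans in the same male cynomolgus monkey after i.v. 11C radiotracer (6.90–18.10 mCi). R,S-citalopram·HBr, 1.5 mg/kg, was given i.v. as a 30 s bolus at 45 min (ratios at 45 and 85 min) or 60 min (ratios at 55 and 115 min) post-tracer. Value is the region-to-cerebellum activity ratio before and after citalopram.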

[8] = tested on: Thalamus; test: Drug uptake in cynomolgus monkey thalamus after 55 mins; type: ADME, tissue-based, Macaca fascicularis; settings: in vivo; method in brief: as §3
[9] = tested on: Midbrain; test: Drug uptake in cynomolgus monkey midbrain in presence of citalopram after 115 mins; type: ADME, tissue-based, Macaca fascicularis; settings: in vivo; method in brief: as §3
[10] = tested on: Medulla; test: Drug uptake in cynomolgus monkey medulla after 55 mins; type: ADME, tissue-based, Macaca fascicularis, Medulla of organ; settings: in vivo; method in brief: as §3
[11] = tested on: Caudate; test: Drug uptake in cynomolgus monkey caudate after 85 mins; type: ADME, tissue-based, Macaca fascicularis, Caudate nucleus; settings: in vivo; method in brief: as §2
[12] = tested on: Occipital cortex; test: Drug uptake in cynomolgus monkey occipital cortex after 55 mins; type: ADME, tissue-based, Macaca fascicularis; settings: in vivo; method in brief: as §3
[13] = tested on: Midbrain; test: Drug uptake in cynomolgus monkey midbrain after 85 mins; type: ADME, tissue-based, Macaca fascicularis; settings: in vivo; method in brief: as §2
[14] = tested on: Pons; test: Drug uptake in cynomolgus monkey pons after 85 mins; type: ADME, tissue-based, Macaca fascicularis; settings: in vivo; method in brief: as §2
[15] = tested on: Frontal cortex; test: Drug uptake in cynomolgus monkey frontal cortex in presence of citalopram after 115 mins; type: ADME, tissue-based, Macaca fascicularis; settings: in vivo; method in brief: as §3
[16] = tested on: Putamen; test: Drug uptake in cynomolgus monkey putamen in presence of citalopram after 115 mins; type: ADME, tissue-based, Macaca fascicularis; settings: in vivo; method in brief: as §3
[17] = tested on: Putamen; test: Drug uptake in cynomolgus monkey putamen after 85 mins; type: ADME, tissue-based, Macaca fascicularis; settings: in vivo; method in brief: as §2
[18] = tested on: Frontal cortex; test: Drug uptake in cynomolgus monkey frontal cortex after 85 mins; type: ADME, tissue-based, Macaca fascicularis; settings: in vivo; method in brief: as §2
[19] = tested on: Thalamus; test: Drug uptake in cynomolgus monkey thalamus in presence of citalopram after 115 mins; type: ADME, tissue-based, Macaca fascicularis; settings: in vivo; method in brief: as §3
[20] = tested on: Thalamus; test: Drug uptake in cynomolgus monkey thalamus after 85 mins; type: ADME, tissue-based, Macaca fascicularis; settings: in vivo; method in brief: as §2
[21] = tested on: Pons; test: Drug uptake in cynomolgus monkey pons after 55 mins; type: ADME, tissue-based, Macaca fascicularis; settings: in vivo; method in brief: as §3
[22] = tested on: Medulla; test: Drug uptake in cynomolgus monkey medulla in presence of citalopram after 115 mins; type: ADME, tissue-based, Macaca fascicularis, Medulla of organ; settings: in vivo; method in brief: as §3
[23] = tested on: Occipital cortex; test: Drug uptake in cynomolgus monkey occipital cortex in presence of citalopram after 115 mins; type: ADME, tissue-based, Macaca fascicularis; settings: in vivo; method in brief: as §3
[24] = tested on: Frontal cortex; test: Drug uptake in cynomolgus monkey frontal cortex after 55 mins; type: ADME, tissue-based, Macaca fascicularis; settings: in vivo; method in brief: as §3
[25] = tested on: Pons; test: Drug uptake in cynomolgus monkey pons in presence of citalopram after 115 mins; type: ADME, tissue-based, Macaca fascicularis; settings: in vivo; method in brief: as §3
[26] = tested on: Caudate; test: Drug uptake in cynomolgus monkey caudate after 55 mins; type: ADME, tissue-based, Macaca fascicularis, Caudate nucleus; settings: in vivo; method in brief: as §3
[27] = Partition coefficient, log P at pH 7.4; type: physicochemical; settings: octanol/water
Method in brief: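 Each 11C-labelled radiotracer was partitioned between 1-octanol and 0.02 M phosphate buffer at pH 7.4.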

[28] = tested on: Midbrain; test: Drug uptake in cynomolgus monkey midbrain after 55 mins; type: ADME, tissue-based, Macaca fascicularis; settings: in vivo; method in brief: as §3
[29] = tested on: Putamen; test: Drug uptake in cynomolgus monkey putamen after 55 mins; type: ADME, tissue-based, Macaca fascicularis; settings: in vivo; method in brief: as §3
[30] = tested on: Occipital cortex; test: Drug uptake in cynomolgus monkey occipital cortex after 85 mins; type: ADME, tissue-based, Macaca fascicularis; settings: in vivo; method in brief: as §2
[31] = tested on: Frontal cortex; test: Drug uptake in cynomolgus monkey frontal cortex in presence of citalopram after 85 mins; type: ADME, tissue-based, Macaca fascicularis; settings: in vivo; method in brief: as §3
[32] = tested on: Caudate; test: Drug uptake in cynomolgus monkey caudate in presence of citalopram after 85 mins; type: ADME, tissue-based, Macaca fascicularis, Caudate nucleus; settings: in vivo; method in brief: as §3
[33] = tested on: Medulla; test: Drug uptake in cynomolgus monkey medulla after 45 mins; type: ADME, tissue-based, Macaca fascicularis, Medulla of organ; settings: in vivo, 0.75 h; method in brief: as §3
[34] = tested on: Caudate; test: Drug uptake in cynomolgus monkey caudate after 45 mins; type: ADME, tissue-based, Macaca fascicularis, Caudate nucleus; settings: in vivo, 0.75 h; method in brief: as §3
[35] = tested on: Midbrain; test: Drug uptake in cynomolgus monkey midbrain after 45 mins; type: ADME, tissue-based, Macaca fascicularis; settings: in vivo, 0.75 h; method in brief: as §3
[36] = tested on: Putamen; test: Drug uptake in cynomolgus monkey putamen in presence of citalopram after 85 mins; type: ADME, tissue-based, Macaca fascicularis; settings: in vivo; method in brief: as §3
[37] = tested on: Occipital cortex; test: Drug uptake in cynomolgus monkey occipital cortex after 45 mins; type: ADME, tissue-based, Macaca fascicularis; settings: in vivo, 0.75 h; method in brief: as §3
[38] = tested on: Pons; test: Drug uptake in cynomolgus monkey pons in presence of citalopram after 85 mins; type: ADME, tissue-based, Macaca fascicularis; settings: in vivo; method in brief: as §3
[39] = tested on: Thalamus; test: Drug uptake in cynomolgus monkey thalamus in presence of citalopram after 85 mins; type: ADME, tissue-based, Macaca fascicularis; settings: in vivo; method in brief: as §3
[40] = tested on: Midbrain; test: Drug uptake in cynomolgus monkey midbrain in presence of citalopram after 85 mins; type: ADME, tissue-based, Macaca fascicularis; settings: in vivo; method in brief: as §3
[41] = tested on: Putamen; test: Drug uptake in cynomolgus monkey putamen after 45 mins; type: ADME, tissue-based, Macaca fascicularis; settings: in vivo, 0.75 h; method in brief: as §3
[42] = tested on: Occipital cortex; test: Drug uptake in cynomolgus monkey occipital cortex in presence of citalopram after 85 mins; type: ADME, tissue-based, Macaca fascicularis; settings: in vivo; method in brief: as §3
[43] = tested on: Frontal cortex; test: Drug uptake in cynomolgus monkey frontal cortex after 45 mins; type: ADME, tissue-based, Macaca fascicularis; settings: in vivo, 0.75 h; method in brief: as §3
[44] = tested on: Thalamus; test: Drug uptake in cynomolgus monkey thalamus after 45 mins; type: ADME, tissue-based, Macaca fascicularis; settings: in vivo, 0.75 h; method in brief: as §3
[45] = tested on: Pons; test: Drug uptake in cynomolgus monkey pons after 45 mins; type: ADME, tissue-based, Macaca fascicularis; settings: in vivo, 0.75 h; method in brief: as §3
[46] = tested on: Medulla; test: Drug uptake in cynomolgus monkey medulla in presence of citalopram after 85 mins; type: ADME, tissue-based, Macaca fascicularis, Medulla of organ; settings: in vivo; method in brief: as §3

Sodium-dependent serotonin transporter, sequence (P31645 whole entry): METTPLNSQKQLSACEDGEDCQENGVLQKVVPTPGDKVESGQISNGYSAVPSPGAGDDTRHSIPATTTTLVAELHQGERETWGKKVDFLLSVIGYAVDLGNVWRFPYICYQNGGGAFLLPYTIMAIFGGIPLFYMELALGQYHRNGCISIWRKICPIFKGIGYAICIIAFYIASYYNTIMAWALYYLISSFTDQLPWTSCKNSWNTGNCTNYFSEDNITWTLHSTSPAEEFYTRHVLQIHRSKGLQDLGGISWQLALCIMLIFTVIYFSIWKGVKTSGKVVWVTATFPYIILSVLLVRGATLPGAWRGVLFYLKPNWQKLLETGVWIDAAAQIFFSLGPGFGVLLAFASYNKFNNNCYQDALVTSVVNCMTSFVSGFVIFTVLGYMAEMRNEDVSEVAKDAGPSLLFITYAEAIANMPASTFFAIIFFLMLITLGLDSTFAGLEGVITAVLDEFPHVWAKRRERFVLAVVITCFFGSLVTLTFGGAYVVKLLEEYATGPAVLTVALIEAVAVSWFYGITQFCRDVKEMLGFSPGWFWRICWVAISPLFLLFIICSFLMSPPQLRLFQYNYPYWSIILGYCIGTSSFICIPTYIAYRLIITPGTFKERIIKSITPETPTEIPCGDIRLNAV
Sodium-dependent dopamine transporter, sequence (Q01959 whole entry): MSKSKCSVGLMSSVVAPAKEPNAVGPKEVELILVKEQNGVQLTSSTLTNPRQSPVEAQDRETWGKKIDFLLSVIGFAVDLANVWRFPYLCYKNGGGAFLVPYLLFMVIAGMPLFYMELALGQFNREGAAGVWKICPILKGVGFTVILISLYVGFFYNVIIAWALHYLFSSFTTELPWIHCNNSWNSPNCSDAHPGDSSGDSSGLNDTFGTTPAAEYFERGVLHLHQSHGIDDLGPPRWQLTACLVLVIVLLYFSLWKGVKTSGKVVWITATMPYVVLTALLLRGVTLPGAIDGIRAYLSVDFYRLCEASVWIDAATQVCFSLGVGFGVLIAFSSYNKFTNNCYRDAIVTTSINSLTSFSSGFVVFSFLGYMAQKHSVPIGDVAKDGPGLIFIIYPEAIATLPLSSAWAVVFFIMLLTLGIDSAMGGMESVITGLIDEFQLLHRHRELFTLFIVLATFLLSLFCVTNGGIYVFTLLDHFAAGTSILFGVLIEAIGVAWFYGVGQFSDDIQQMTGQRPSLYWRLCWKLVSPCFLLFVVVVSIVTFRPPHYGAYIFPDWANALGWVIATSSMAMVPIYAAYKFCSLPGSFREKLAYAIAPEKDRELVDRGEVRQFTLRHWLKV
Sodium-dependent noradrenaline transporter, sequence (P23975 whole entry): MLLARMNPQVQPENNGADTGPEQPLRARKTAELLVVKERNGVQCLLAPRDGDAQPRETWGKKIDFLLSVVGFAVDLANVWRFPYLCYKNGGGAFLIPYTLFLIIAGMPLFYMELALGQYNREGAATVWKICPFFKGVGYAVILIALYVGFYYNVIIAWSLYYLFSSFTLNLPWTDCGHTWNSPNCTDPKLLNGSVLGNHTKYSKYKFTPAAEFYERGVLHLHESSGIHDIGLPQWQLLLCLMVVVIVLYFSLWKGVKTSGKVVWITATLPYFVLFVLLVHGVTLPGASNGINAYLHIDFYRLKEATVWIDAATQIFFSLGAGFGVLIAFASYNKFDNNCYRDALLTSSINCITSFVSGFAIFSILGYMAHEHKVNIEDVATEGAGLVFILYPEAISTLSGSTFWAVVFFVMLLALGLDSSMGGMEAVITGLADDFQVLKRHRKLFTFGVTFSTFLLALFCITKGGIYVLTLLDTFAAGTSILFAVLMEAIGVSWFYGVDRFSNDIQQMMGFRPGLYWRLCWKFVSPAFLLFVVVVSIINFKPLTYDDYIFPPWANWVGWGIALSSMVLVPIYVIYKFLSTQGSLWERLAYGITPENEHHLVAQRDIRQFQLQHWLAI

## CN(C)Cc1cc(I)ccc1Sc1ccc(CO)cc1N
[1]
  Ki: 0.31 nM
[2]
  Ratio Ki: > 1000
[3]
  Ratio Ki: > 1000
[4]
  Ki: > 2000 nM
[5]
  Ki: 467 nM

## CN([11CH3])Cc1cc(I)ccc1Sc1ccc(CO)cc1N
[6]
  Ratio: 2.4
[7]
  Ratio: 1.3
[8]
  Ratio: 2
[9]
  Ratio: 1.7
[10]
  Ratio: 2.5
[11]
  Ratio: 1.8
[12]
  Ratio: 1.2
[13]
  Ratio: 3
[14]
  Ratio: 1.65
[15]
  Ratio: 1
[16]
  Ratio: 1.4
[17]
  Ratio: 2.3
[18]
  Ratio: 1.09
[19]
  Ratio: 1.63
[20]
  Ratio: 2.06
[21]
  Ratio: 1.9
[22]
  Ratio: 1.6
[23]
  Ratio: 1.1
[24]
  Ratio: 1
[25]
  Ratio: 1.5
[26]
  Ratio: 1.8
[27]
  logD: 1.82
[28]
  Ratio: 2.4
[29]
  Ratio: 1.9
[30]
  Ratio: 1.2

## CN(C)Cc1cc(F)ccc1Sc1ccc(CO)cc1N
[1]
  Ki: 1.26 nM
[2]
  Ratio Ki: 490
[3]
  Ratio Ki: > 1000
[4]
  Ki: > 2000 nM
[5]
  Ki: 618 nM

## CN(C)Cc1ccccc1Sc1ccc(CO)cc1N
[2]
  Ratio Ki: 532
[27]
  logD: 1.6
[3]
  Ratio Ki: > 1000
[4]
  Ki: > 1000 nM

## CN(C)Cc1cc(Br)ccc1Sc1ccc(CO)cc1N
[1]
  Ki: 0.29 nM
[2]
  Ratio Ki: > 2000
[3]
  Ratio Ki: 762
[4]
  Ki: 221 nM
[5]
  Ki: 725 nM

## CN([11CH3])Cc1cc(Br)ccc1Sc1ccc(CO)cc1N
[6]
  Ratio: 2.6
[7]
  Ratio: 1
[8]
  Ratio: 1.8
[9]
  Ratio: 1.2
[10]
  Ratio: 2.3
[11]
  Ratio: 1.7
[12]
  Ratio: 1.35
[13]
  Ratio: 3.24
[14]
  Ratio: 2.8
[15]
  Ratio: 1
[16]
  Ratio: 1.2
[17]
  Ratio: 2.4
[18]
  Ratio: 1.06
[19]
  Ratio: 1.4
[20]
  Ratio: 2.3
[21]
  Ratio: 2
[22]
  Ratio: 1.1
[23]
  Ratio: 1.1
[24]
  Ratio: 1
[25]
  Ratio: 1.23
[26]
  Ratio: 1.4
[27]
  logD: 2.63
[28]
  Ratio: 2.4
[29]
  Ratio: 1.6
[30]
  Ratio: 1.34

## CN([11CH3])Cc1cc(F)ccc1Sc1ccc(CO)cc1N
[6]
  Ratio: 2.1
[31]
  Ratio: 1
[32]
  Ratio: 1.06
[33]
  Ratio: 2
[34]
  Ratio: 1.6
[13]
  Ratio: 3.4
[35]
  Ratio: 2.3
[14]
  Ratio: 2.8
[18]
  Ratio: 1.04
[20]
  Ratio: 2.3
[36]
  Ratio: 1.2
[37]
  Ratio: 1.3
[38]
  Ratio: 1.4
[39]
  Ratio: 1.3
[40]
  Ratio: 1.2
[41]
  Ratio: 1.8
[27]
  logD: 2.06
[42]
  Ratio: 1.04
[43]
  Ratio: 1.06
[44]
  Ratio: 1.9
[45]
  Ratio: 2
[46]
  Ratio: 1.1

Reference: ChEMBL document CHEMBL1140708, “Synthesis and in vivo evaluation of halogenated N,N-dimethyl-2-(2'-amino-4'-hydroxymethylphenylthio)benzylamine derivatives as PET serotonin transporter ligands” (J Med Chem, 2008)
